Measurements published in ChEMBL document CHEMBL4725360, “Optimization of Acetazolamide-Based Scaffold as Potent Inhibitors of Vancomycin-Resistant Enterococcus” (J Med Chem, 2020).
Converted amounts (≈) assume the structure as drawn. Each block holds one molecule with its values, some of them ahead of it. The source made the active and inactive calls. The calls are words filed in the database; no cut-off is given here.

How the values were obtained:
[1] = system: Enterococcus faecium; assay: Antibacterial activity against Enterococcus faecium HM965 incubated for 18 to 20 hrs under aerobic condition by CLSI protocol based broth microdilution assay; format: functional; details: time hrs 18-20
Method in brief: (§1)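 Broth microdilution per CLSI. Strains grown aerobically overnight on trypticase soy agar at 37 °C. Inoculum set to 0.5 McFarland, diluted in trypticase soy broth to about 5 × 10⁵ CFU/mL. Agents serially diluted, plates incubated aerobically at 37 °C for 18–20 h. MIC is the lowest concentration with no visible growth. Compound stocks 10 mg/mL in DMSO.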

[2] = system: Enterococcus faecium; assay: Inhibition of carbonic anhydrase in Enterococcus faecium ATCC 700221 assessed as antibacterial activity incubated for 18 to 20 hrs in presence of 5% CO2 by CLSI protocol based broth microdilution assay; details: time hrs 18-20
Method in brief: (§2)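 CLSI broth microdilution: inoculum about 5 × 10⁵ CFU/mL in trypticase soy broth with serial dilutions of agents. Paired plates incubated at 37 °C for 18–20 h, one set in ambient air ("normal"), the other under 5% CO₂. MIC is the lowest concentration completely inhibiting visible growth.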

[3] = system: Enterococcus faecium; assay: Inhibition of carbonic anhydrase in Enterococcus faecium ATCC 700221 assessed as antibacterial activity incubated for 18 to 20 hrs in presence of ambient air by CLSI protocol based broth microdilution assay; details: time hrs 18-20; method in brief: as §2
[4] = system: Enterococcus faecium; assay: Antibacterial activity against Enterococcus faecium NR-28978 incubated for 18 to 20 hrs under aerobic condition by CLSI protocol based broth microdilution assay; format: functional; details: time hrs 18-20; method in brief: as §1
[5] = system: Enterococcus faecium; assay: Antibacterial activity against Enterococcus faecium HM968 incubated for 18 to 20 hrs under aerobic condition by CLSI protocol based broth microdilution assay; format: functional; details: time hrs 18-20; method in brief: as §1
[6] = system: Enterococcus faecium; assay: Antibacterial activity against Enterococcus faecium NR-31972 incubated for 18 to 20 hrs under aerobic condition by CLSI protocol based broth microdilution assay; format: functional; details: time hrs 18-20; method in brief: as §1
[7] = system: Enterococcus faecium; assay: Antibacterial activity against Enterococcus faecium NR-31971 incubated for 18 to 20 hrs under aerobic condition by CLSI protocol based broth microdilution assay; format: functional; details: time hrs 18-20; method in brief: as §1
[8] = system: Enterococcus faecium; assay: Antibacterial activity against Enterococcus faecium NR-32065 incubated for 18 to 20 hrs under aerobic condition by CLSI protocol based broth microdilution assay; format: functional; details: time hrs 18-20; method in brief: as §1
[9] = Cytotoxicity against human Caco2 cells incubated for 2 hrs by MTS assay; format: cell-based; details: Caco-2 cells
Method in brief: (§3)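 Caco-2 cells maintained in DMEM with 10% FBS, non-essential amino acids and penicillin-streptomycin at 37 °C, 5% CO₂. Compound exposure for 2 h in serum-free medium at several concentrations; DMSO-matched controls. Viability expressed relative to DMSO controls (mean ± SD), and CC₅₀ derived.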

[10] = system: Enterococcus faecalis; assay: Antibacterial activity against Enterococcus faecalis NR-31970 incubated for 18 to 20 hrs under aerobic condition by CLSI protocol based broth microdilution assay; format: functional, organism-based; details: time hrs 18-20; method in brief: as §1
[11] = system: Enterococcus faecium; assay: Antibacterial activity against Enterococcus faecium NR-31903 incubated for 18 to 20 hrs under aerobic condition by CLSI protocol based broth microdilution assay; format: functional; details: time hrs 18-20; method in brief: as §1
[12] = system: Enterococcus faecalis; assay: Antibacterial activity against Enterococcus faecalis HM-334 incubated for 18 to 20 hrs under aerobic condition by CLSI protocol based broth microdilution assay; format: functional; details: time hrs 18-20; method in brief: as §1
[13] = system: Enterococcus faecium; assay: Antibacterial activity against Enterococcus faecium NR-31916 incubated for 18 to 20 hrs under aerobic condition by CLSI protocol based broth microdilution assay; format: functional; details: time hrs 18-20; method in brief: as §1
[14] = system: Caco-2; assay: Cytotoxicity against human Caco2 cells at 128 ug/ml incubated for 2 hrs by MTS assay; format: cell-based; details: caco-2, 2 h, dose 128 µg/ml; method in brief: as §3
[15] = system: Enterococcus faecium; assay: Antibacterial activity against Enterococcus faecium NR-32052 incubated for 18 to 20 hrs under aerobic condition by CLSI protocol based broth microdilution assay; format: functional; details: time hrs 18-20; method in brief: as §1
[16] = system: Enterococcus faecium; assay: Antibacterial activity against Enterococcus faecium NR-31914 incubated for 18 to 20 hrs under aerobic condition by CLSI protocol based broth microdilution assay; format: functional; details: time hrs 18-20; method in brief: as §1
[17] = system: Enterococcus faecalis; assay: Antibacterial activity against Enterococcus faecalis NR-31975 incubated for 18 to 20 hrs under aerobic condition by CLSI protocol based broth microdilution assay; format: functional, organism-based; details: time hrs 18-20; method in brief: as §1
[18] = system: Enterococcus faecalis; assay: Antibacterial activity against Enterococcus faecalis HM-335 incubated for 18 to 20 hrs under aerobic condition by CLSI protocol based broth microdilution assay; format: functional; details: time hrs 18-20; method in brief: as §1

MIC [1]: 2 µg/mL (≈ 7.03 µM)
SMILES: NS(=O)(=O)c1nnc(NC(=O)c2ccccc2)s1

MIC [1]: 0.25 µg/mL (≈ 0.821 µM)
SMILES: CC1CCC(C(=O)Nc2nnc(S(N)(=O)=O)s2)CC1 (configuration not stated)

MIC [1]: 1 µg/mL (≈ 4 µM) | inhibition [2]: inactive | inhibition [3]: Active
SMILES: CC(C)C(=O)Nc1nnc(S(N)(=O)=O)s1

MIC [1]: 1 µg/mL (≈ 4.23 µM) | inhibition [2]: inactive | inhibition [3]: Active
SMILES: CCC(=O)Nc1nnc(S(N)(=O)=O)s1 [PROPAZOLAMIDE]

MIC [4]: 0.06 µg/mL (≈ 0.205 µM) | MIC [5]: 0.015 µg/mL (≈ 0.0513 µM) | MIC [6]: 0.03 µg/mL (≈ 0.103 µM) | MIC [7]: 0.03 µg/mL (≈ 0.103 µM) | MIC [8]: 0.03 µg/mL (≈ 0.103 µM) | MIC [1]: 0.015 µg/mL (≈ 0.0513 µM) | MIC [11]: 0.03 µg/mL (≈ 0.103 µM) | MIC [12]: 0.015 µg/mL (≈ 0.0513 µM) | MIC [13]: 0.06 µg/mL (≈ 0.205 µM) | inhibition [2]: inactive | MIC [15]: 0.03 µg/mL (≈ 0.103 µM) | MIC [16]: 0.03 µg/mL (≈ 0.103 µM) | inhibition [3]: Active | MIC [18]: 0.015 µg/mL (≈ 0.0513 µM)
SMILES: CCCCCCC(=O)Nc1nnc(S(N)(=O)=O)s1
CC50 at 2 h [9]: > 128 µg/mL | Activity [10]: Active | Activity [14]: Non-Toxic | Activity [17]: Active

MIC [4]: 0.5 µg/mL (≈ 1.6 µM) | MIC [5]: 0.25 µg/mL (≈ 0.8 µM) | MIC [6]: 0.125 µg/mL (≈ 0.4 µM) | MIC [7]: 0.125 µg/mL (≈ 0.4 µM) | MIC [8]: 0.125 µg/mL (≈ 0.4 µM) | MIC [1]: 0.06 µg/mL (≈ 0.192 µM) | MIC [11]: 0.25 µg/mL (≈ 0.8 µM) | MIC [12]: 0.015 µg/mL (≈ 0.048 µM) | MIC [13]: 0.125 µg/mL (≈ 0.4 µM) | inhibition [2]: inactive | MIC [15]: 0.5 µg/mL (≈ 1.6 µM) | MIC [16]: 0.25 µg/mL (≈ 0.8 µM) | inhibition [3]: Active | MIC [18]: 0.125 µg/mL (≈ 0.4 µM)
SMILES: NS(=O)(=O)c1nnc(NC(=O)CCc2ccccc2)s1
CC50 at 2 h [9]: > 128 µg/mL | Activity [14]: Non-Toxic

MIC [1]: 1 µg/mL (≈ 3.43 µM) | inhibition [2]: inactive | inhibition [3]: Active
SMILES: NS(=O)(=O)c1nnc(NC(=O)CN2CCCC2)s1

MIC [1]: > 64 µg/mL
SMILES: CCNc1nnc(S(N)(=O)=O)s1

MIC [1]: > 64 µg/mL
SMILES: NS(=O)(=O)c1nnc(NCc2ccccc2)s1

MIC [4]: 0.5 µg/mL (≈ 1.72 µM) | MIC [5]: 0.5 µg/mL (≈ 1.72 µM) | MIC [6]: 0.25 µg/mL (≈ 0.861 µM) | MIC [7]: 0.5 µg/mL (≈ 1.72 µM) | MIC [8]: 0.5 µg/mL (≈ 1.72 µM) | MIC [1]: 0.25 µg/mL (≈ 0.861 µM) | MIC [11]: 0.5 µg/mL (≈ 1.72 µM) | MIC [12]: 0.25 µg/mL (≈ 0.861 µM) | MIC [13]: 0.25 µg/mL (≈ 0.861 µM) | MIC [15]: 0.5 µg/mL (≈ 1.72 µM) | MIC [16]: 0.5 µg/mL (≈ 1.72 µM) | MIC [18]: 0.5 µg/mL (≈ 1.72 µM)
SMILES: NS(=O)(=O)c1nnc(NC(=O)C2CCCCC2)s1
CC50 at 2 h [9]: > 128 µg/mL | Activity [10]: Active | Activity [14]: Non-Toxic | Activity [17]: Active

MIC [1]: 0.5 µg/mL (≈ 2 µM) | inhibition [2]: inactive | inhibition [3]: Active
SMILES: CCCC(=O)Nc1nnc(S(N)(=O)=O)s1

MIC [1]: > 64 µg/mL
SMILES: CC(=O)Nc1ncc(S(N)(=O)=O)s1

MIC [1]: > 64 µg/mL
SMILES: NS(=O)(=O)c1nnc(NCC2CCCCC2)s1

MIC [4]: 0.125 µg/mL (≈ 0.411 µM) | MIC [5]: 0.06 µg/mL (≈ 0.197 µM) | MIC [6]: 0.03 µg/mL (≈ 0.0986 µM) | MIC [7]: 0.03 µg/mL (≈ 0.0986 µM) | MIC [8]: 0.06 µg/mL (≈ 0.197 µM) | MIC [1]: 0.06 µg/mL (≈ 0.197 µM) | MIC [11]: 0.03 µg/mL (≈ 0.0986 µM) | MIC [12]: 0.015 µg/mL (≈ 0.0493 µM) | MIC [13]: 0.03 µg/mL (≈ 0.0986 µM) | inhibition [2]: inactive | MIC [15]: 0.06 µg/mL (≈ 0.197 µM) | MIC [16]: 0.06 µg/mL (≈ 0.197 µM) | inhibition [3]: Active | MIC [18]: 0.06 µg/mL (≈ 0.197 µM)
SMILES: NS(=O)(=O)c1nnc(NC(=O)CCC2CCCC2)s1
CC50 at 2 h [9]: > 128 µg/mL | Activity [10]: Active | Activity [14]: Non-Toxic | Activity [17]: Active

MIC [1]: 0.25 µg/mL (≈ 0.905 µM)
SMILES: NS(=O)(=O)c1nnc(NC(=O)CC2CCC2)s1
